Laboratory results published in ChEMBL document CHEMBL4732233, “Faropenem reacts with serine and metallo-β-lactamases to give multiple products” (Eur J Med Chem, 2021).

Key:
[1] = Drug metabolism assessed as OXA-23 (unknown origin)-mediated compound hydrolysis by measuring (S)-2-((1S,2R)-1-carboxy-2-hydroxypropyl)-5-(4-hydroxybutylidene)-2,5-dihydrothiazole-4-carboxylic acid formation at 2 mM incubated for 15 mins by 1H-NMR based analysis; format: ADME; conditions: bacteria, 0.25 h, 2000 µM
[2] = Drug metabolism assessed as OXA-48 (unknown origin)-mediated compound hydrolysis by measuring (S)-2-((1S,2R)-1-carboxy-2-hydroxypropyl)-5-(4-hydroxybutylidene)-2,5-dihydrothiazole-4-carboxylic acid formation at 5 mM incubated for 55 mins by 1H-NMR based analysis; format: ADME; conditions: bacteria, 5000 µM
Summary of the method: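 Reaction of OXA-48 (5 μM) with 5 mM faropenem for 55 min in 50 mM sodium phosphate pH 7.5, 10% (v/v) D2O. Products assigned from methyl group resonances in 700 MHz 1H NMR spectra.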

[3] = Drug metabolism assessed as VIM-1 (unknown origin)-mediated compound hydrolysis by measuring (S)-2-((1S,2R)-1-carboxy-2-hydroxypropyl)-5-(4-hydroxybutylidene)-2,5-dihydrothiazole-4-carboxylic acid formation at 5 mM incubated for 5 mins by 1H-NMR based analysis; format: ADME; conditions: bacteria, 5000 µM
[4] = Drug metabolism assessed as VIM-2 (unknown origin)-mediated compound hydrolysis by measuring (S)-2-((1S,2R)-1-carboxy-2-hydroxypropyl)-5-(4-hydroxybutylidene)-2,5-dihydrothiazole-4-carboxylic acid formation at 5 mM incubated for 5 mins by 1H-NMR based analysis; format: ADME; conditions: bacteria, 5000 µM
[5] = Drug metabolism assessed as NDM-1 (unknown origin)-mediated compound hydrolysis by measuring (S)-2-((1S,2R)-1-carboxy-2-hydroxypropyl)-5-(4-hydroxybutylidene)-2,5-dihydrothiazole-4-carboxylic acid formation at 5 mM incubated for 5 mins by 1H-NMR based analysis; format: ADME; conditions: bacteria, 5000 µM
Summary of the method: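 NDM-1 used at 5 μM with 5 mM faropenem, 5 min incubation, in 50 mM sodium phosphate, pH 7.5, 10% (v/v) D2O. Degradation products monitored by 700 MHz 1H NMR via methyl group signals.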

[6] = Drug metabolism assessed as KPC-2 (unknown origin)-mediated compound hydrolysis by measuring (S)-2-((1S,2R)-1-carboxy-2-hydroxypropyl)-5-(4-hydroxybutylidene)-2,5-dihydrothiazole-4-carboxylic acid formation at 5 mM incubated for 72 mins by 1H-NMR based analysis; format: ADME; conditions: bacteria, 1.2 h, 5000 µM
[7] = Drug metabolism assessed as L1 (unknown origin)-mediated compound hydrolysis by measuring (S)-2-((1S,2R)-1-carboxy-2-hydroxypropyl)-5-(4-hydroxybutylidene)-2,5-dihydrothiazole-4-carboxylic acid formation at 5 mM incubated for 5 mins by 1H-NMR based analysis; format: ADME; conditions: bacteria, 5000 µM
Summary of the method: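 L1 enzyme (125 nM) reacted with 5 mM faropenem for 5 min in 50 mM sodium phosphate pH 7.5 containing 10% (v/v) D2O. Product species assigned by 1H NMR (700 MHz) methyl resonances.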

[8] = Drug metabolism assessed as VIM-1 (unknown origin)-mediated compound hydrolysis by measuring (2R)-2-((1S,2R)-1-carboxy-2-hydroxypropyl)-5-((R)-tetrahydrofuran-2-yl)-2,5-dihydrothiazole-4-carboxylic acid formation at 5 mM incubated for 5 mins by 1H-NMR based analysis; format: ADME; conditions: bacteria, 5000 µM
[9] = Drug metabolism assessed as VIM-2 (unknown origin)-mediated compound hydrolysis by measuring (2R)-2-((1S,2R)-1-carboxy-2-hydroxypropyl)-5-((R)-tetrahydrofuran-2-yl)-2,5-dihydrothiazole-4-carboxylic acid formation at 5 mM incubated for 5 mins by 1H-NMR based analysis; format: ADME; conditions: bacteria, 5000 µM
Bacteria [10] = test system: Bacteria
Bacteria [11] = test system: Bacteria; remark: listed apart in the source
Bacteria [12] = test system: Bacteria; remark: listed apart in the source
[13] = test system: Mycobacterium tuberculosis H37Rv
Klebsiella pneumoniae [14] = test system: Klebsiella pneumoniae
Bradyrhizobium japonicum [15] = conditions: USDA110
Bacteria [16] = test system: Bacteria; remark: listed apart in the source
Bacteria [17] = test system: Bacteria; remark: listed apart in the source
Bacteria [18] = test system: Bacteria; remark: listed apart in the source
[19] = test system: Mycobacterium tuberculosis H37Rv; remark: listed apart in the source
Klebsiella pneumoniae [20] = test system: Klebsiella pneumoniae; remark: listed apart in the source
Bradyrhizobium japonicum [21] = conditions: USDA110; remark: listed apart in the source
Bacteria [22] = test system: Bacteria; remark: listed apart in the source
Bacteria [23] = test system: Bacteria; remark: listed apart in the source
Bacteria [24] = test system: Bacteria; remark: listed apart in the source
[25] = test system: Mycobacterium tuberculosis H37Rv; remark: listed apart in the source
Klebsiella pneumoniae [26] = test system: Klebsiella pneumoniae; remark: listed apart in the source
Bradyrhizobium japonicum [27] = conditions: USDA110; remark: listed apart in the source

C[C@@H](O)[C@H]1C(=O)N2C(C(=O)O)=C([C@H]3CCCO3)S[C@H]12 [FAROPENEM]
Drug metabolism [1]: Metabolite_Detected
Drug metabolism [2]: Metabolite_Detected
Drug metabolism [3]: Metabolite_Detected
Drug metabolism [4]: Metabolite_Detected
Drug metabolism [5]: Metabolite_Detected
Drug metabolism [6]: Metabolite_Detected
Drug metabolism [7]: Metabolite_Detected
Drug metabolism [8]: Metabolite_Detected
Drug metabolism [9]: Metabolite_Detected
kcat (Bacteria [10]): 3.71 s⁻¹
kcat (Bacteria [11]): 36.7 s⁻¹
kcat (Bacteria [12]): 43.7 s⁻¹
kcat [13]: 0.91 s⁻¹
kcat (Klebsiella pneumoniae [14]): 14.7 s⁻¹
kcat (Bradyrhizobium japonicum [15]): 2 s⁻¹
Km (Bacteria [16]): 16.6 µM
Km (Bacteria [17]): 5.11 µM
Km (Bacteria [18]): 36.3 µM
Km [19]: 23 µM
Km (Klebsiella pneumoniae [20]): 99 µM
Km (Bradyrhizobium japonicum [21]): 245 µM
kcat/Km (Bacteria [22]): 220000 M⁻¹ s⁻¹
kcat/Km (Bacteria [23]): 7.17e+06 M⁻¹ s⁻¹
kcat/Km (Bacteria [24]): 1.2e+06 M⁻¹ s⁻¹
kcat/Km [25]: 40000 M⁻¹ s⁻¹
kcat/Km (Klebsiella pneumoniae [26]): 150000 M⁻¹ s⁻¹
kcat/Km (Bradyrhizobium japonicum [27]): 8000 M⁻¹ s⁻¹
